{"source": "ChEMBL document CHEMBL3856268", "about": "(J Med Chem, 2016)", "key": {"[1]": {"molecular_target": "T1, NAD-dependent protein deacetylase sirtuin-1 (Homo sapiens, UniProt Q96EB6)", "T1 sequence (Q96EB6 whole entry)": "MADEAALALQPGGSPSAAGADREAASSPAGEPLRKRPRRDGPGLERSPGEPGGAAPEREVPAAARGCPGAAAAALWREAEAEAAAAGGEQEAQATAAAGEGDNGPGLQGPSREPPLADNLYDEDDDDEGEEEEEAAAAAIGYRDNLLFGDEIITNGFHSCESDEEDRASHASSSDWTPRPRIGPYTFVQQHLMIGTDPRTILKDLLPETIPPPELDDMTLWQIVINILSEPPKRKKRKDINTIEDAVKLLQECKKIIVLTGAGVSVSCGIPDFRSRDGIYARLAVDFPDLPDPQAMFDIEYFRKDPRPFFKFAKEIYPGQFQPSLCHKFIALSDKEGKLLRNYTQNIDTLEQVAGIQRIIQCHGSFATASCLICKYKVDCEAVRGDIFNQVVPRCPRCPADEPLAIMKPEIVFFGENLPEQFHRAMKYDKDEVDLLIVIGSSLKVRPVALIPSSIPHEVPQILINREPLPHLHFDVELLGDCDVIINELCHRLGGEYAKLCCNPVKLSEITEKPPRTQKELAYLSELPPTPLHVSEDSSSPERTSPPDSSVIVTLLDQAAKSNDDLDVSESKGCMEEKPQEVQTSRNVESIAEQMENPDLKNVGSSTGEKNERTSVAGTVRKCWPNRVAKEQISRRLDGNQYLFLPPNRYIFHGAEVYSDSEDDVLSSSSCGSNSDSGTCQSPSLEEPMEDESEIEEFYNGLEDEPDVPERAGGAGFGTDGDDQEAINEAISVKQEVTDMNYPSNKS", "test": "Inhibition of human recombinant GST-fused SIRT1 expressed in Escherichia coli DH5-alpha using [3H]acetic acid labeled MPSDKTIGG as substrate after overnight incubation by liquid scintillation counting method"}, "[2]": {"molecular_target": "T2, NAD-dependent protein deacetylase sirtuin-2 (Homo sapiens, UniProt Q8IXJ6)", "T2 sequence (Q8IXJ6 whole entry)": "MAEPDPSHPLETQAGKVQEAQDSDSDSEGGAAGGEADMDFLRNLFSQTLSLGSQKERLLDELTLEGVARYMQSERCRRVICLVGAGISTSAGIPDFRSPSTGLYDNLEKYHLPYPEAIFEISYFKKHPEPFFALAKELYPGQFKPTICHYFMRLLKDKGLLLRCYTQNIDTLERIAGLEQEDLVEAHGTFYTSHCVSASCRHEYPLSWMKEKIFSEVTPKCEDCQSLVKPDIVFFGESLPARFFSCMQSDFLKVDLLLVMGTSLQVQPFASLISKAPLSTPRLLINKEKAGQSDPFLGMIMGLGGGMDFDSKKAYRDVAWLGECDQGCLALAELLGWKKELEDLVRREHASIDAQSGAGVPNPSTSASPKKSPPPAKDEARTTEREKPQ", "test": "Inhibition of human recombinant GST-fused SIRT2 expressed in Escherichia coli DH5-alpha using [3H]acetic acid labeled MPSDKTIGG as substrate after overnight incubation by liquid scintillation counting method"}, "[3]": {"molecular_target": "T3, NAD-dependent protein deacetylase sirtuin-1 (Homo sapiens) (UniProt Q96EB6)", "T3 sequence (whole entry)": "T1 sequence (Q96EB6 whole entry)", "test": "Inhibition of 50 nM N-terminal His6-tagged recombinant human SIRT1 expressed in Escherichia coli at 100 uM using RHKK(Ac)W-NH2 as substrate after 30 mins by UV detection-based HPLC method", "in_short": "(§1)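 SIRT1 (Sigma stock ~6 μM, 10% glycerol, no BSA) freshly diluted in 50 mM Tris-HCl/Tris pH 8.0. Mixture: 200 μM NAD+, 100 μM RHKK(Ac)W-NH2, 1% DMSO, optional additive (Triton X-100 0.01% v:v; BSA 1 mg/mL). Reaction started by enzyme without preincubation, run at 37 °C with conversion kept at 1–10% (30 min at 50 nM, 1 h at 25 nM, 5–10 min at 250 nM). Read-out: C18 HPLC, UV 220 nm, percent conversion from peak areas.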"}, "[4]": {"molecular_target": "T3, NAD-dependent protein deacetylase sirtuin-1 (Homo sapiens)", "test": "Activation of 50 nM N-terminal His6-tagged recombinant human SIRT1 expressed in Escherichia coli at 100 uM using RHKK(Ac)W-NH2 as substrate after 30 mins in presence of 0.01% TX-100 by UV detection-based HPLC method relative to control", "in_short": "as §1"}, "[5]": {"molecular_target": "T3, NAD-dependent protein deacetylase sirtuin-1 (Homo sapiens)", "test": "Activation of 25 nM N-terminal His6-tagged recombinant human SIRT1 expressed in Escherichia coli at 100 uM using RHKK(Ac)W-NH2 as substrate after 1 hr in presence of 0.01% TX-100 by UV detection-based HPLC method relative to control", "in_short": "as §1"}, "[6]": {"molecular_target": "T3, NAD-dependent protein deacetylase sirtuin-1 (Homo sapiens)", "test": "Inhibition of 25 nM N-terminal His6-tagged recombinant human SIRT1 expressed in Escherichia coli at 100 uM using RHKK(Ac)W-NH2 as substrate after 1 hr by UV detection-based HPLC method relative to control", "in_short": "as §1"}, "[7]": {"molecular_target": "T3, NAD-dependent protein deacetylase sirtuin-1 (Homo sapiens)", "test": "Activation of 50 nM N-terminal His6-tagged recombinant human SIRT1 expressed in Escherichia coli at low micromolar concentration using RHKK(Ac)W-NH2 as substrate after 30 mins in presence of 0.01% TX-100 by UV detection-based HPLC method relative to control", "in_short": "as §1"}, "[8]": {"molecular_target": "T3, NAD-dependent protein deacetylase sirtuin-1 (Homo sapiens)", "test": "Activation of 25 nM N-terminal His6-tagged recombinant human SIRT1 expressed in Escherichia coli at 100 uM using RHKK(Ac)W-NH2 as substrate after 1 hr in presence of 0.01% Tween 20 by UV detection-based HPLC method", "in_short": "(§2)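 Same SIRT1 HPLC deacetylation assay: 50 mM Tris-HCl/Tris pH 8.0, 200 μM NAD+, 100 μM RHKK(Ac)W-NH2, 1% DMSO. Started by enzyme addition, 37 °C. Deacetylated product separated by C18 HPLC, detected at 220 nm, and conversion computed from peak areas.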"}, "[9]": {"molecular_target": "T3, NAD-dependent protein deacetylase sirtuin-1 (Homo sapiens)", "test": "Inhibition of 8 nM N-terminal His6-tagged recombinant human SIRT1 expressed in Escherichia coli assessed as remaining activity at 100 uM using RHKK(Ac)W-NH2 as substrate by UV detection-based HPLC method relative to control", "in_short": "as §2"}, "[10]": {"molecular_target": "T3, NAD-dependent protein deacetylase sirtuin-1 (Homo sapiens)", "test": "Activation of 8 nM N-terminal His6-tagged recombinant human SIRT1 expressed in Escherichia coli at 100 uM using RHKK(Ac)W-NH2 as substrate in presence of 0.01% TX-100 by UV detection-based HPLC method relative to control", "in_short": "as §2"}, "[11]": {"molecular_target": "T3, NAD-dependent protein deacetylase sirtuin-1 (Homo sapiens)", "test": "Binding affinity to 25 to 100 nM N-terminal His6-tagged recombinant human SIRT1 expressed in Escherichia coli at 100 uM by 1H NMR method"}, "[12]": {"test": "Drug aggregation in deuterated phosphate buffer assessed as diffusion coefficient at 100 uM by DOSY NMR method", "type": "physicochemical", "in_short": "(§3)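 DOSY at 600 MHz in deuterated phosphate buffer (50 mM, pH 8.0), using stimulated echo with bipolar gradient pulses and spoil gradients. 32 F1 increments of 32 scans, relaxation delay 1 s, acquisition 0.68 s, Δ 50 ms, δ 2.2 ms, 8192 points, 6009 Hz width. Diffusion coefficients taken from residual resonances of the compound.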"}, "[13]": {"test": "Drug aggregation in deuterated phosphate buffer assessed as diffusion coefficient at 1 mM by DOSY NMR method", "type": "physicochemical", "conditions": "1000 µM", "in_short": "as §3"}, "[14]": {"test": "Drug aggregation in deuterated phosphate buffer assessed as diffusion coefficient at 100 uM in presence of 0.001% TX-100 by DOSY NMR method", "type": "physicochemical", "in_short": "as §3"}, "[15]": {"test": "Drug aggregation in deuterated phosphate buffer assessed as diffusion coefficient at 100 uM in presence of 0.01% TX-100 by DOSY NMR method", "type": "physicochemical", "in_short": "as §3"}, "[16]": {"test": "Drug aggregation in deuterated phosphate buffer assessed as diffusion coefficient at 100 uM in presence of 1.5 uM bovine serum albumin by DOSY NMR method", "type": "physicochemical", "in_short": "as §3"}, "[17]": {"molecular_target": "T3, NAD-dependent protein deacetylase sirtuin-1 (Homo sapiens)", "test": "Activation of 25 nM N-terminal His6-tagged recombinant human SIRT1 expressed in Escherichia coli at 100 uM using RHKK(Ac)W-NH2 as substrate after 1 hr in presence of 0.01% TX-100 by UV detection-based HPLC method"}, "[18]": {"molecular_target": "T3, NAD-dependent protein deacetylase sirtuin-1 (Homo sapiens)", "conditions": "1 uM"}, "[19]": {"molecular_target": "T3, NAD-dependent protein deacetylase sirtuin-1 (Homo sapiens)", "conditions": "1 uM", "remark": "listed apart in the source"}, "[20]": {"molecular_target": "T3, NAD-dependent protein deacetylase sirtuin-1 (Homo sapiens)", "conditions": "1 uM", "remark": "listed apart in the source"}}, "note": "The source made the active and inactive calls. No cut-off for these calls is given here.", "data": [{"smiles": "CC(C)=CCC/C(C)=C/C[C@@H]1C[C@]2(CC=C(C)C)C(=O)[C@@](CC=C(C)C)(C(=O)C(C(=O)c3ccc(O)c(O)c3)=C2O)[C@@]1(C)CCC=C(C)C", "note": "[OBLONGIFOLIN C]", "values": [{"measurement": "IC50", "setting": "[1]", "result": 9, "unit": "µM"}, {"measurement": "IC50", "setting": "[2]", "result": 22, "unit": "µM"}]}, {"smiles": "CC(C)=CCC[C@]1(C)[C@@H](CC=C(C)C)C[C@@]2(CC=C(C)C)C(=O)[C@]1(C(=O)C(C)C)C(=O)C(CC=C(C)C)=C2OCC(=O)O", "values": [{"measurement": "inhibition", "setting": "[3]", "result": "Active"}, {"measurement": "Activity", "setting": "[4]", "result": "Active"}, {"measurement": "Activity", "setting": "[5]", "result": "Active"}]}, {"smiles": "CC(C)=CCC[C@]1(C)[C@@H](CC=C(C)C)C[C@]2(CC=C(C)C)C(=O)[C@@]1(CC=C(C)C)C(=O)C(C(=O)c1ccc(O)c(O)c1)=C2O", "note": "[GUTTIFERONE A]", "values": [{"measurement": "inhibition", "setting": "[3]", "result": "Active"}, {"measurement": "inhibition", "setting": "[6]", "result": 90, "unit": "%"}, {"measurement": "fold change (FC)", "setting": "[4]", "result": 2}, {"measurement": "fold change (FC)", "setting": "[5]", "result": 2}, {"measurement": "Activity", "setting": "[7]", "result": "Active"}, {"measurement": "Activity", "setting": "[8]", "result": "Active"}, {"measurement": "Activity", "setting": "[9]", "result": 1, "unit": "%"}, {"measurement": "Activity", "setting": "[10]", "result": 158, "unit": "%"}, {"measurement": "Activity", "setting": "[11]", "result": "Active"}, {"measurement": "D", "setting": "[12]", "result": 2.706, "unit": "×10⁻¹⁰ m2/s"}, {"measurement": "D", "setting": "[13]", "result": 2.246, "unit": "×10⁻¹⁰ m2/s"}, {"measurement": "D", "setting": "[14]", "result": 2.298, "unit": "×10⁻¹⁰ m2/s"}, {"measurement": "D", "setting": "[15]", "result": 1.808, "unit": "×10⁻¹⁰ m2/s"}, {"measurement": "D", "setting": "[16]", "result": 1.61, "unit": "×10⁻¹⁰ m2/s"}, {"measurement": "Activity", "setting": "[17]", "result": "Active"}]}, {"smiles": "CC(C)=CCC[C@]1(C)[C@@H](CC=C(C)C)C[C@]2(CC=C(C)C)C(=O)C(CC=C(C)C)=C(O)[C@@]1(C(=O)C(C)C)C2=O", "values": [{"measurement": "inhibition", "setting": "[3]", "result": "Active"}, {"measurement": "Activity", "setting": "[4]", "result": "Active"}]}, {"smiles": "CC1=CCC(C(=O)/N=C2\\CC=C(S(=O)(=O)O)c3cc(S(=O)(=O)O)cc(S(=O)(=O)O)c32)=C/C1=N/C(=O)C1=CC=C/C(=N\\C(=O)/N=C2\\C=CC=C(C(=O)/N=C3/CC(C(=O)/N=C4\\CC=C(S(=O)(=O)O)c5cc(S(=O)(=O)O)cc(S(=O)(=O)O)c54)=CC=C3C)C2)C1", "values": [{"measurement": "inhibition", "setting": "[18]", "result": "Active"}, {"measurement": "inhibition", "setting": "[19]", "result": "Active"}, {"measurement": "inhibition", "setting": "[20]", "result": "Active"}]}]}
